Data set [1] concerns BaF3. Briefly: Antileukemic activity against mouse BA/F3 cells harboring NRAS-G12D mutant/luciferase allografted in immunodeficient mouse at 15 mg/kg/day, po qd administered on day 6 post implantation measured on day 20 post implantation by bioluminescence imaging method. The class given is functional. In a few lines: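 Immunodeficient mice injected via tail vein with Ba/F3-NRAS-G12D/Luc cells, dosed orally once daily (8 or 15 mg/kg/day) or vehicle for 3 weeks, n=4 per cohort; bioluminescence imaged every two days after luciferin 150 mg/kg, quantified by bio-photonic analysis.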

In data set [2] the target is Mitogen-activated protein kinase 11 (Homo sapiens) (UniProt Q15759). The data set is described as follows: Inhibition of human P38beta at 1 uM relative to control.
Chain of Mitogen-activated protein kinase 11 (Homo sapiens) (Q15759 whole entry, the tested form may be a part): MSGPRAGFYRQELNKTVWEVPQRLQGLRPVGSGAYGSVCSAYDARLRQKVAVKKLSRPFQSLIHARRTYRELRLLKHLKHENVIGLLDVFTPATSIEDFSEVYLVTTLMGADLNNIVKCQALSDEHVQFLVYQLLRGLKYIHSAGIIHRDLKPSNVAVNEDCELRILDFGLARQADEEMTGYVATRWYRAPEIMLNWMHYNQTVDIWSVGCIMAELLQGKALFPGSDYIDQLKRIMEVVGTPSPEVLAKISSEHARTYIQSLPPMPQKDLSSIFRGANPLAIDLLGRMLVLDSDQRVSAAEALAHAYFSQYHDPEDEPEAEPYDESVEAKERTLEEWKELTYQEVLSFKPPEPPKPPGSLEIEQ
Data set [3] addresses Discoidin domain-containing receptor 2 (Homo sapiens) (UniProt Q16832). Briefly: Inhibition of human DDR2 at 1 uM relative to control.
Data set [4] can be described thus: Tmax in mouse at 10 mg/kg, po. The class given is ADME, organism-based. As to conditions: in vivo.
In data set [5] the target is Tyrosine-protein kinase Fgr (Homo sapiens) (UniProt P09769). Briefly: Inhibition of human FGR at 1 uM relative to control.
Data set [6] concerns OCI-AML-3. The data set is described as follows: Induction of apoptosis in human OCI-AML3 cells harboring NRAS Q61L mutant assessed as increase in apoptotic cells after 24 hrs by annexin V/propidium iodide staining based FACS analysis. The class given is functional, cell-based. Summed up: (§1)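 Apoptosis scored by flow cytometry after FITC-annexin V/propidium iodide dual staining following 24 h exposure, at 1 µM or a range of indicated concentrations; three independent experiments, mean with SD, one-way ANOVA.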
(In general: In flow cytometry, cells or beads pass a laser one at a time.)

Data set [7] deals with T1, Mitogen-activated protein kinase kinase kinase kinase 2 (Homo sapiens) (UniProt Q12851).
T1 sequence (whole entry): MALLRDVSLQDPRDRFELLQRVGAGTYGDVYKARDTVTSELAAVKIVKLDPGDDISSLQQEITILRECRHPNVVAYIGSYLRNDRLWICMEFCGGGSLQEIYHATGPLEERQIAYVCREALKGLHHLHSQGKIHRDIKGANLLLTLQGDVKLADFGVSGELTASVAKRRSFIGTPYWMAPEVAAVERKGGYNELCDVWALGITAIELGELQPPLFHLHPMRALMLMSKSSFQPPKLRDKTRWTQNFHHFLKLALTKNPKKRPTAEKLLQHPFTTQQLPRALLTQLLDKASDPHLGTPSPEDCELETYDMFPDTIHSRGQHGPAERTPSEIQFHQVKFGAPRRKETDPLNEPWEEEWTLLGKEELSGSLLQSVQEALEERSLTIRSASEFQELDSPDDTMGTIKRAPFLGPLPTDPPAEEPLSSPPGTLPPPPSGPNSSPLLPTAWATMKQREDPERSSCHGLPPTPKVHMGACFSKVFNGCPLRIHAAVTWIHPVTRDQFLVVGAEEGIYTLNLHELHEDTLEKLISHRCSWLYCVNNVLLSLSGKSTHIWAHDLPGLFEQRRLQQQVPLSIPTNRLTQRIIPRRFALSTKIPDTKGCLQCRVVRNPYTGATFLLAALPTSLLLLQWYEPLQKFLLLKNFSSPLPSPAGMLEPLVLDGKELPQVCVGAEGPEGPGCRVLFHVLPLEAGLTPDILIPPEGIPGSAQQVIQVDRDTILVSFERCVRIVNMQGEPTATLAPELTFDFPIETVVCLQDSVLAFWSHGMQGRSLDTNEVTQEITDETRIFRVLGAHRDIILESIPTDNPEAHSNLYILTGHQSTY
The note with it: 1 uM.

Data set [8] relates to OCI-AML-3. Briefly: Antileukemic activity against human OCI-AML3 cells harboring NRAS-Q61L mutant xenografted in immunodeficient mouse assessed as tumor volume at 25 mg/kg/day, po qd administered on day 21 post implantation measured on day 20 post dose (reference value: 100%). It is filed as functional. Background: Xenograft models place foreign cells or tissue in a host animal.

Data set [9] addresses Cytoplasmic tyrosine-protein kinase BMX (Homo sapiens) (UniProt P51813). The note with it: 1 uM.
The subject of data set [10] is BaF3. The data set is described as follows: Induction of apoptosis in mouse BA/F3 cells expressing NRAS-G12D mutant assessed as increase in apoptotic cell after 24 hrs by annexin V/propidium iodide staining based FACS analysis. The class given is functional. Summed up:
as §1

The target in data set [11] is Serine/threonine-protein kinase SIK1 (Homo sapiens) (UniProt P57059). The data set is described as follows: Inhibition of human SIK1 at 1 uM relative to control.
Chain of Serine/threonine-protein kinase SIK1 (Homo sapiens) (P57059 whole entry): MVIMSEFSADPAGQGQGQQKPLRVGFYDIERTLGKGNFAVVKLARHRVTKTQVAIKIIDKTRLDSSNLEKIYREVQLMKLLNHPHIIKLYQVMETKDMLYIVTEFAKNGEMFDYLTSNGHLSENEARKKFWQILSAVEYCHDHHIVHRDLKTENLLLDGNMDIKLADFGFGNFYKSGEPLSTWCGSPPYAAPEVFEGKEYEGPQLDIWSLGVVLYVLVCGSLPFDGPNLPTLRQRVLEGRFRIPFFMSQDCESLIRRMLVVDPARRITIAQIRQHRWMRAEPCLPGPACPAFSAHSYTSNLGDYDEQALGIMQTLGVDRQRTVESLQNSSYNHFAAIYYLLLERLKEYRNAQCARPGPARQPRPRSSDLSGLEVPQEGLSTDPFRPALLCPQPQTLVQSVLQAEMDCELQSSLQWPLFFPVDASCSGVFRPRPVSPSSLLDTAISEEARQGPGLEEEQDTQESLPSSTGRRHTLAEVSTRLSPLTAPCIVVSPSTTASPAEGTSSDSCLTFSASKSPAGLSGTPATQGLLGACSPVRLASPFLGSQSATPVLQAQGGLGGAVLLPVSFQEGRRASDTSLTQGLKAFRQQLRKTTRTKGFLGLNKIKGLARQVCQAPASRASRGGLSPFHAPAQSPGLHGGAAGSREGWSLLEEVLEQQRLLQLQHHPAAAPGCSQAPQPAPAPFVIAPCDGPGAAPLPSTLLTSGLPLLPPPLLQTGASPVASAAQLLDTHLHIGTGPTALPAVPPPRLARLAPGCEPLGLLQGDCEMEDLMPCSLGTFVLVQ
In a further data set the test system is Mus musculus. Briefly: Toxicity in immunodeficient mouse allografted with mouse BA/F3 cells harboring NRAS-G12D mutant assessed as body weight loss at 15 to 25 mg/kg/day, po qd administered on day 6 post implantation. The class given is organism-based. The note with it: in vivo. Summed up:
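Immunodeficient mice were given Ba/F3-NRAS-G12D/luciferase cells by tail-vein injection and then dosed orally once daily, with a vehicle-only cohort as control. Body weight was followed during treatment. The bioluminescence cohorts had n=4 and were treated for 3 weeks.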

Data set [12] relates to BaF3. The data set is described as follows: Induction of apoptosis in mouse BA/F3 cells expressing NRAS-G12D mutant assessed as increase in cleaved PARP levels at 5 uM after 24 hrs by Western blot analysis. It is filed as functional, cell-based. Summed up: (§2)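 Cells treated 24 h with indicated concentrations (1 µM; 5 µM also used in Ba/F3-NRAS-G12D); cleaved PARP, cleaved caspase 3, bcl-2 and MCL1 detected by western blot with actin as loading control.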

The target of data set [13] is Tyrosine-protein kinase JAK1 (Homo sapiens) (UniProt P23458). Briefly: Inhibition of human JAK1 at 1 uM relative to control.
Chain of Tyrosine-protein kinase JAK1 (Homo sapiens) (P23458 whole entry): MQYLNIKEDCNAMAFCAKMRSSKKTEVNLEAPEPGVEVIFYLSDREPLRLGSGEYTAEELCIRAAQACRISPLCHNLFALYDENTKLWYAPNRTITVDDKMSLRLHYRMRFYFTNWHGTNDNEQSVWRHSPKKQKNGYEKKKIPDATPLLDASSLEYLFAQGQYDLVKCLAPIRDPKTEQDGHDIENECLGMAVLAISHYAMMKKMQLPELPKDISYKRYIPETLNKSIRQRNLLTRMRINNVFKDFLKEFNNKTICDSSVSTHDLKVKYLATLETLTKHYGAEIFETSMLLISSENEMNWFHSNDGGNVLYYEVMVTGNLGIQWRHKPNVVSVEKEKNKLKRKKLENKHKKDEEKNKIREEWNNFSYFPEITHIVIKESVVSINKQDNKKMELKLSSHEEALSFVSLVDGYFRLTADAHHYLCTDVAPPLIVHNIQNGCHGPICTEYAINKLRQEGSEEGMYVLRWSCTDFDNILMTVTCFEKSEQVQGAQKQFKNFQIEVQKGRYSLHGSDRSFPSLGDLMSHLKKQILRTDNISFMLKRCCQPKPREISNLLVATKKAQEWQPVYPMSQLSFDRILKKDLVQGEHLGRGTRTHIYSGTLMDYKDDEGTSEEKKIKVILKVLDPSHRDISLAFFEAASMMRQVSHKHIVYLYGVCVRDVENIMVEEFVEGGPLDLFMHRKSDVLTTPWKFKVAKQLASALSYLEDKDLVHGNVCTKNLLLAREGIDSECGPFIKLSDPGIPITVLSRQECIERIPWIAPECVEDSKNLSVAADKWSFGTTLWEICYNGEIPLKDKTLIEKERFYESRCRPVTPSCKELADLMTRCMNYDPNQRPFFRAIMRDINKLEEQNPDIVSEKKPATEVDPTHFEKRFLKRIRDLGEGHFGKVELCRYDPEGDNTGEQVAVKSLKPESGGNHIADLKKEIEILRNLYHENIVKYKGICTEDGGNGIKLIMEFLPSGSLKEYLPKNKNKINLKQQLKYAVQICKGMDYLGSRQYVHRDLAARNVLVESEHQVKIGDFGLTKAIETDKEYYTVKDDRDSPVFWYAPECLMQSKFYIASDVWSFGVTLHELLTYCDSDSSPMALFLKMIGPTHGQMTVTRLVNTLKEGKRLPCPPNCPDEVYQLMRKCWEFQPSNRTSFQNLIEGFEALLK
The nature of data set [14]: AUCinfinity in mouse at 10 mg/kg, po. The class given is ADME, organism-based. Also noted: dose 10 mg/kg, route oral, time infinity. The note with it: in vivo.
For data set [15], the target named is Tyrosine-protein kinase Lyn (Homo sapiens) (UniProt P07948). The note with it: 1 uM.
Chain of Tyrosine-protein kinase Lyn (Homo sapiens) (P07948 2-512 limits assumed): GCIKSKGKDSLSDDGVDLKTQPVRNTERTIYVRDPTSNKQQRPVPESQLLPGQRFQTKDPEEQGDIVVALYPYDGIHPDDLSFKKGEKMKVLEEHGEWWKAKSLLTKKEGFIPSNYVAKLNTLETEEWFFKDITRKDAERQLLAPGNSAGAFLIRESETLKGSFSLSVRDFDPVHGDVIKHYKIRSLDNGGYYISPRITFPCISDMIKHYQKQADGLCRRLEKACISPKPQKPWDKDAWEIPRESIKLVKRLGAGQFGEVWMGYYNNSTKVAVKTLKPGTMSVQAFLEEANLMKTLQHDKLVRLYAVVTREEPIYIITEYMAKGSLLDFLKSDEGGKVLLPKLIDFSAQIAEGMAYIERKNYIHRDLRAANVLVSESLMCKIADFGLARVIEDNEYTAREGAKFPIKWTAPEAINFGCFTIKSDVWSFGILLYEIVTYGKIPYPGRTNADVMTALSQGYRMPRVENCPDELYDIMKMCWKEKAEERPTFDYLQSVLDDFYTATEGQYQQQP
In data set [16] the target is Macrophage colony-stimulating factor 1 receptor (Homo sapiens) (UniProt P07333). The data set is described as follows: Inhibition of human FMS at 1 uM relative to control.
Chain of Macrophage colony-stimulating factor 1 receptor (Homo sapiens) (P07333 whole entry): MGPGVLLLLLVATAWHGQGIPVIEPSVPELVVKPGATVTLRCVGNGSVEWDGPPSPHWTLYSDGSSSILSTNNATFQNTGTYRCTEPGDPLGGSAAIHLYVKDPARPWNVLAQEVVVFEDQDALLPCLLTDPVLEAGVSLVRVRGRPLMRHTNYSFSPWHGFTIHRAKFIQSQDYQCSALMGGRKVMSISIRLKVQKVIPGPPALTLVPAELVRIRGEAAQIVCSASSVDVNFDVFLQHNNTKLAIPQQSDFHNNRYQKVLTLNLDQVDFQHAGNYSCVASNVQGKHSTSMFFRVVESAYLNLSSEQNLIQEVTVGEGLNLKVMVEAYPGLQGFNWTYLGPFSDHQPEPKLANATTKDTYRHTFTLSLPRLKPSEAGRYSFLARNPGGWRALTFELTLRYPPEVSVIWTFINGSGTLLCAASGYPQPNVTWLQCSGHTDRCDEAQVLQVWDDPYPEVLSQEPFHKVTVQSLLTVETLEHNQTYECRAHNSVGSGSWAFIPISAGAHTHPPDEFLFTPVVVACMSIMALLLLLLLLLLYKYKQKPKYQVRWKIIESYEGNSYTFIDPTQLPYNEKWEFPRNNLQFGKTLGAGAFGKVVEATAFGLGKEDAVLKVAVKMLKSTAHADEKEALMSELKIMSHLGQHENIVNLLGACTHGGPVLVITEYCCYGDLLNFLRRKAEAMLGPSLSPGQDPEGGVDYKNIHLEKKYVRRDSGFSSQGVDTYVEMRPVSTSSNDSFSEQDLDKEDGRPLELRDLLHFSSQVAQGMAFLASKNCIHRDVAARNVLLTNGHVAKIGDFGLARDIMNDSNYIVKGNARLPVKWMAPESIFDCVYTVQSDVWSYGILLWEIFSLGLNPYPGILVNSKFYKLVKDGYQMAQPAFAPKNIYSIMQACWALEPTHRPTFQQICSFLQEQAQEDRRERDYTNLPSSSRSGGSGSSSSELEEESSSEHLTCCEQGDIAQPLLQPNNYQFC
A short description of data set [17]: Half life in mouse at 10 mg/kg, po. The class given is ADME, organism-based. The note with it: in vivo.
The test system of data set [18] is OCI-AML-3. The data set is described as follows: Antileukemic activity against human OCI-AML3 cells harboring NRAS-Q61L mutant xenografted in immunodeficient po dosed mouse administered qd on day 21 post implantation measured on day 20 post dose. The class given is functional, organism-based.
The target of data set [19] is Mitogen-activated protein kinase 14 (Homo sapiens) (UniProt Q16539). The data set is described as follows: Inhibition of human p38alpha at 1 uM relative to control.
Chain of Mitogen-activated protein kinase 14 (Homo sapiens) (Q16539 whole entry): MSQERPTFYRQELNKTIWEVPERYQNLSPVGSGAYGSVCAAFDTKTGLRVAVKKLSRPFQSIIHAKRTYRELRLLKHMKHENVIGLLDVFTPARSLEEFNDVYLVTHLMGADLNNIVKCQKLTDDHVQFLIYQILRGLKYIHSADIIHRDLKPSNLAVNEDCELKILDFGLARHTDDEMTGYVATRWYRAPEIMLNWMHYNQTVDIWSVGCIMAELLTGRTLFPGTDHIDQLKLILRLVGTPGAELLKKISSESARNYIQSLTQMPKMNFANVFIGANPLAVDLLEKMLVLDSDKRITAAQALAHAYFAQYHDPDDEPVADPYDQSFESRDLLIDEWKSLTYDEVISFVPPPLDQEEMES
Data set [20] can be described thus: MRTinfinity in mouse at 10 mg/kg, po. The class given is ADME, organism-based. As to conditions: in vivo.
Data set [21] deals with OCI-AML-3. Briefly: Antileukemic activity against human OCI-AML3 cells harboring NRAS-Q61L mutant xenografted in immunodeficient mouse assessed as tumor volume at 15 mg/kg/day, po qd administered on day 21 post implantation measured on day 20 post dose (reference value: 100%). It is filed as functional.
The nature of data set [22]: Cmax in mouse at 10 mg/kg, po. It is filed as ADME, organism-based. Also noted: dose 10 mg/kg, route oral. The note with it: in vivo.
The subject of data set [23] is BaF3. The data set is described as follows: Antileukemic activity against mouse BA/F3 cells harboring NRAS-G12D mutant allografted in immunodeficient mouse assessed as median survival time at 15 mg/kg/day, po qd administered on day 6 post implantation (reference value: 23 days). It is filed as functional.
The test system of data set [24] is BaF3. The data set is described as follows: Induction of apoptosis in mouse BA/F3 cells expressing NRAS-G12D mutant assessed as decrease in bcl2 levels at 1 uM after 24 hrs by Western blot analysis. It is filed as functional, cell-based. In a few lines: as §2
In data set [25] the test system is BaF3. Briefly: Induction of apoptosis in mouse BA/F3 cells expressing NRAS-G12D mutant assessed as increase in cleaved PARP levels at 1 uM after 24 hrs by Western blot analysis. It is filed as functional, cell-based. In a few lines:
as §2
In general terms: In western blotting, separated proteins are transferred to a membrane and probed.

Activity calls are given as the source filed them. No cut-off for these calls is given here.

In general, inhibition refers to how much of the control response was suppressed. A higher inhibition goes with strong suppression. The Tmax is the time from dosing to the highest level. The term AUC(0-inf) denotes the area under the concentration-time curve extrapolated to infinity. For orientation: half-life means the time in which the quantity being followed falls by half. What is called MRT inf is the average time that molecules of a dose stay in the body. For orientation: Cmax means the maximum level reached in the sampled fluid or tissue.

Chain of Cytoplasmic tyrosine-protein kinase BMX (Homo sapiens) (P51813 whole entry): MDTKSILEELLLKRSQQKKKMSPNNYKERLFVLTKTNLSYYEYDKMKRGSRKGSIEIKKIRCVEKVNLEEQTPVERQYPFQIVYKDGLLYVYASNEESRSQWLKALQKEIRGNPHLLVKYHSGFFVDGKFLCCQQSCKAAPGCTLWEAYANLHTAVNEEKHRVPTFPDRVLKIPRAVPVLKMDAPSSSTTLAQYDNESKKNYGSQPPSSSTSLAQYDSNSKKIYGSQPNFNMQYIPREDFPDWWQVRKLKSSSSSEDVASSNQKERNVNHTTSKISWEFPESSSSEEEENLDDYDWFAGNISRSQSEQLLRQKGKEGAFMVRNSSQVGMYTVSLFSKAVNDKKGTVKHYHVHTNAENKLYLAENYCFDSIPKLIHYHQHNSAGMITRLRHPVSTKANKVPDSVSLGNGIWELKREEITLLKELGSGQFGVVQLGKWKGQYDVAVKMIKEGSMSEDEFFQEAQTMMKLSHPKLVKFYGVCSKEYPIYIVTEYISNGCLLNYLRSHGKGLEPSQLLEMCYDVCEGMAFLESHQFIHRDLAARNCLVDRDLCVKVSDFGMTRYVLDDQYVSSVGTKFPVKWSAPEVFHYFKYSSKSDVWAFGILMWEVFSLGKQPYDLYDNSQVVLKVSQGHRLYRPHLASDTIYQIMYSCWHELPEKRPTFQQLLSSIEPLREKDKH

As for `Cc1ccc(NC(=O)c2cccc(C(F)(F)F)c2)cc1N1Cc2cnc(N)nc2N(C)C1=O`, the Activity was over 50% in the data set on BaF3 [1]; “Dose-dependent effect” in the data set on OCI-AML-3 [6]; 14.9% with OCI-AML-3 [8]; “Dose-dependent effect” in the data set on BaF3 [10]; “Non-Toxic” in the data set with Mus musculus; “Dose-dependent effect” in the data set with OCI-AML-3 [18]. In addition, the Activity in the data set on OCI-AML-3 [21] worked out at 41.9%. In addition, the inhibition in [2] stood at 98%; in [3] it was 98.1%; in data set [5], 99.1%; in [7], 93.8%; in [9], 99.4%; in data set [11], 91.6%. Besides, the inhibition was found to be 94.9% in [13], 99.4% in data set [15], 99.1% in [16] and 98.9% in data set [19]. Moreover, the Tmax in data set [4] was 2.7 h. The outcome with BaF3 [12] was Active. The compound further registered an AUC(0-inf) in data set [14] of 52500 ng·h/mL. The half-life in data set [17] was 12.4 h. Besides, in data set [20], the MRT inf was 18.1 h. Moreover, the Cmax in [22] was determined as 2410 ng/mL. Also, the MSD in the data set with BaF3 [23] amounted to 29 days.

On to `CC(=O)N1CCN(c2ccc(Nc3ncc4c(n3)N(C)C(=O)N(c3cc(NC(=O)c5cccc(C(F)(F)F)c5)ccc3C)C4)cn2)CC1`, for which the result with BaF3 [24] and in the data set on BaF3 [25] was Active.
